≈ marks a conversion by molar mass, not a printed value. Calls of active or inactive are those of the source. The calls are words filed in the database; no cut-off is given here.
Legend:
Leishmania donovani [1] = assay: Antileishmanial activity against Leishmania donovani MHOM/IN/1983/AG83 promastigotes assessed as induction of chromatin condensation at 11.5 ug/ml after 2 hrs by transmission electron microscopy; format: functional, organism-based
Escherichia coli [2] = assay: Antibacterial activity against Escherichia coli ATCC 25938 at 50 ug/ml after 24 hrs by agar dilution method; format: functional; conditions: ATCC 25938, 24 h
Summary of the method: (§1)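 Agar dilution MIC. Compound dissolved in sterile 0.2% DMSO, diluted in distilled water and mixed into molten nutrient agar (pH 7.2–7.4) at 5, 10, 25, 50; plate with 0.2% DMSO as control. Gram-positives grown 18 h in nutrient broth, Gram-negatives in peptone water. Stationary-phase suspension set to 0.5 McFarland, diluted 1:100, spot-inoculated at about 10^5 CFU per loopful. Plates held 24 h at 37 °C (up to 72 h if needed). MIC is the lowest level with no growth.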

Salmonella typhimurium = assay: Antibacterial activity against Salmonella Typhimurium NCTC 74 at 5 ug/ml after 24 hrs by agar dilution method; format: functional, organism-based; conditions: Salmonella enterica subsp. enterica serovar Typhimurium; summary of the method: as §1
[3] = Down regulation of TNFalpha release Leishmania donovani MHOM/IN/1983/AG83 infected interferon gamma-stimulated golden Syrian hamster peritoneal macrophages; format: functional, cell-based; conditions: Mesocricetus auratus; Macrophage
Proteus mirabilis [4] = assay: Antibacterial activity against Proteus mirabilis 7 at 50 ug/ml after 24 hrs by agar dilution method; format: functional; conditions: Proteus mirabilis, 7, 24 h; summary of the method: as §1
Leishmania donovani [5] = assay: Antileishmanial activity against Leishmania donovani MHOM/IN/1983/AG83 promastigotes infected BALB/c mouse assessed as liver weight at 12.5 mg/kg, ip administered two times per week for 4 weeks; format: functional; conditions: route intraperitoneal
Summary of the method: (§2)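 BALB/c mice (4-6 weeks) were infected iv with 2 × 10^7 freshly transformed promastigotes. One month later, groups were dosed ip in 0.2% Tween 80 in PBS (0.02 M), twice weekly for one month (8 doses); controls got vehicle only. Mice were killed one month post-treatment and spleen and liver were weighed. Parasite load came from Giemsa impression smears as organ weight (mg) × amastigotes per cell nucleus × 2 × 10^5. Values are mean ± S.E. of 5 mice; unpaired t-test.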

Shigella dysenteriae [6] = assay: Antibacterial activity against Shigella dysenteriae 6 NCTC 100/54 at 5 ug/ml after 24 hrs by agar dilution method; format: functional, organism-based
Shigella dysenteriae [7] = assay: Antibacterial activity against Shigella dysenteriae 7 NCTC 519/66 at 5 ug/ml after 24 hrs by agar dilution method; format: functional, organism-based
Bacillus licheniformis = assay: Antibacterial activity against […] Bacillus licheniformis NCTC 10341 after 24 hrs by agar dilution method; format: functional; conditions: NCTC 10341, 24 h; summary of the method: as §1
Staphylococcus aureus [8] = assay: Antibacterial activity against Staphylococcus aureus ML145 ug/ml after 24 hrs by agar dilution method; format: functional; conditions: ML145, 24 h; summary of the method: as §1
Leishmania donovani [9] = assay: Antileishmanial activity against Leishmania donovani MHOM/IN/1983/AG83 promastigotes assessed as induction of vacuolization at 11.5 ug/ml after 2 hrs by transmission electron microscopy; format: functional, organism-based
Summary of the method: (§3)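 Log-phase promastigotes, grown at 22 °C in M199 with 10% FBS, were exposed for 2 h to the compound; controls received 0.1% DMSO alone. Cells were then sectioned, stained on copper grids with uranyl acetate and lead acetate for 10-15 min each, and examined by TEM for ultrastructural changes.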

Staphylococcus aureus [10] = assay: Antibacterial activity against Staphylococcus aureus ML145 at 25 ug/ml after 24 hrs by agar dilution method; format: functional; conditions: ML145, 24 h; summary of the method: as §1
Staphylococcus aureus [11] = assay: Antibacterial activity against Staphylococcus aureus ML6 at 25 ug/ml after 24 hrs by agar dilution method; format: functional; conditions: ML6, 24 h; summary of the method: as §1
Escherichia coli [12] = assay: Antibacterial activity against Escherichia coli ATCC 25938 at 10 ug/ml after 24 hrs by agar dilution method; format: functional, organism-based; summary of the method: as §1
Leishmania donovani [13] = assay: Antileishmanial activity against Leishmania donovani MHOM/IN/1983/AG83 promastigotes infected BALB/c mouse assessed as liver weight at 5.5 mg/kg, ip administered two times per week for 4 weeks; format: functional; conditions: route intraperitoneal; summary of the method: as §2
Escherichia coli [14] = assay: Antibacterial activity against Escherichia coli K-12 Row at 5 ug/ml after 24 hrs by agar dilution method; format: functional, organism-based; summary of the method: as §1
Shigella dysenteriae [15] = assay: Antibacterial activity against Shigella dysenteriae 7 NCTC 519/66 at 50 ug/ml after 24 hrs by agar dilution method; format: functional; conditions: 7 NCTC 519/66, 24 h
Leishmania donovani [16] = assay: Antileishmanial activity against Leishmania donovani MHOM/IN/1983/AG83 promastigotes infected BALB/c mouse assessed as reduction in liver parasite burden at 5.5 mg/kg, ip administered two times per week for 4 weeks relative to control; format: functional; parameters: scale not given: the % may be the effect or the level left; conditions: route intraperitoneal; summary of the method: as §2
Proteus mirabilis [17] = assay: Antibacterial activity against Proteus mirabilis 7 at 10 ug/ml after 24 hrs by agar dilution method; format: functional, organism-based; summary of the method: as §1
Vibrio cholerae [18] = assay: Antibacterial activity against Vibrio cholerae 569B at 50 ug/ml after 24 hrs by agar dilution method; format: functional
Leishmania donovani [19] = assay: Antileishmanial activity against Leishmania donovani MHOM/IN/1983/AG83 promastigotes infected BALB/c mouse assessed as reduction in spleen parasite burden at 12.5 mg/kg, ip administered two times per week for 4 weeks relative to control; format: functional; parameters: scale not given: the % may be the effect or the level left; conditions: route intraperitoneal; summary of the method: as §2
Staphylococcus aureus [20] = assay: Antibacterial activity against Staphylococcus aureus ML145 at 50 ug/ml after 24 hrs by agar dilution method; format: functional; conditions: ML145, 24 h; summary of the method: as §1
Leishmania donovani [21] = assay: Antileishmanial activity against Leishmania donovani MHOM/IN/1983/AG83 promastigotes assessed as induction of membrane blebbing at 2 ug/ml after 2 hrs by transmission electron microscopy; format: functional, organism-based; summary of the method: as §3
Escherichia coli [22] = assay: Antibacterial activity against Escherichia coli K-12 Row at 25 ug/ml after 24 hrs by agar dilution method; format: functional, organism-based; summary of the method: as §1
Escherichia coli [23] = assay: Antibacterial activity against Escherichia coli K-12 Row after 24 hrs by agar dilution method; format: functional; summary of the method: as §1
Vibrio cholerae [24] = assay: Antibacterial activity against Vibrio cholerae 569B at 10 ug/ml after 24 hrs by agar dilution method; format: functional, organism-based
Proteus mirabilis [25] = assay: Antibacterial activity against Proteus mirabilis 175 at 50 ug/ml after 24 hrs by agar dilution method; format: functional; conditions: Proteus mirabilis, 175, 24 h; summary of the method: as §1
Leishmania donovani [26] = assay: Antileishmanial activity against Leishmania donovani MHOM/IN/1983/AG83 promastigotes infected BALB/c mouse assessed as reduction in spleen parasite burden at 5.5 mg/kg, ip administered two times per week for 4 weeks relative to control; format: functional; parameters: scale not given: the % may be the effect or the level left; conditions: route intraperitoneal; summary of the method: as §2
Vibrio cholerae [27] = assay: Antibacterial activity against Vibrio cholerae 582 at 5 ug/ml after 24 hrs by agar dilution method; format: functional; conditions: Vibrio cholerae, 582, 24 h
Escherichia coli [28] = assay: Antibacterial activity against Escherichia coli K-12 Row at 10 ug/ml after 24 hrs by agar dilution method; format: functional, organism-based; summary of the method: as §1
Mus musculus = assay: Toxicity in BALB/c mouse assessed as effect on blood urea levels at 12.5 mg/kg, ip administered two times per week for 4 weeks; format: organism-based; parameters: dose 12.5 mg/kg, route intraperitoneal; conditions: in vivo, 672 h
Summary of the method: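 Normal BALB/c mice were dosed ip twice per week for 4 weeks. Blood was collected one month after treatment, and serum SGPT and SGOT (IU/l) and blood urea (mg/dl) were measured with commercial kits and compared with untreated normal mice.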

Pseudomonas aeruginosa = assay: Antibacterial activity against Pseudomonas aeruginosa ATCC 27853 at 10 ug/ml after 24 hrs by agar dilution method; format: functional, organism-based; summary of the method: as §1
Staphylococcus aureus [29] = assay: Antibacterial activity against Staphylococcus aureus ML6 at 50 ug/ml after 24 hrs by agar dilution method; format: functional; conditions: ML6, 24 h; summary of the method: as §1
Shigella dysenteriae [30] = assay: Antibacterial activity against Shigella dysenteriae 7 NCTC 519/66 at 10 ug/ml after 24 hrs by agar dilution method; format: functional; conditions: 7 NCTC 519/66, 24 h

Clc1ccc(OCOc2ccc(Cl)c3cccnc23)c2ncccc12
Activity (Leishmania donovani [1]): Active | inhibition at 50 µg/mL (Escherichia coli [2]): 100% | Activity (Salmonella typhimurium): inactive | Activity [3]: Active | inhibition at 50 µg/mL (Proteus mirabilis [4]): 100% | Activity (Leishmania donovani [5]): 900 mg | Activity (Shigella dysenteriae [6]): inactive | Activity (Shigella dysenteriae [7]): inactive | MIC (Bacillus licheniformis): 50 µg/mL (≈ 135 µM) | MIC (Staphylococcus aureus [8]): 5 µg/mL (≈ 13.5 µM) | Activity (Leishmania donovani [9]): Active | inhibition at 25 µg/mL (Staphylococcus aureus [10]): 100% | inhibition at 25 µg/mL (Staphylococcus aureus [11]): 100% | Activity (Escherichia coli [12]): inactive | Activity (Leishmania donovani [13]): 1120 mg | Activity (Escherichia coli [14]): inactive | inhibition at 50 µg/mL (Shigella dysenteriae [15]): 100% | Activity (Leishmania donovani [16]): 78% | Activity (Proteus mirabilis [17]): inactive | inhibition at 50 µg/mL (Vibrio cholerae [18]): 100% | Activity (Leishmania donovani [19]): 95% | inhibition at 50 µg/mL (Staphylococcus aureus [20]): 100% | Activity (Leishmania donovani [21]): Active | Activity (Escherichia coli [22]): inactive | MIC (Escherichia coli [23]): 50 µg/mL (≈ 135 µM) | Activity (Vibrio cholerae [24]): inactive | inhibition at 50 µg/mL (Proteus mirabilis [25]): 100% | Activity (Leishmania donovani [26]): 75% | inhibition at 5 µg/mL (Vibrio cholerae [27]): 100% | Activity (Escherichia coli [28]): inactive | Activity (Mus musculus): Non-toxic | Activity (Pseudomonas aeruginosa): inactive | inhibition at 50 µg/mL (Staphylococcus aureus [29]): 100% | inhibition at 10 µg/mL (Shigella dysenteriae [30]): 100%

Reference: ChEMBL document CHEMBL1153864, “Phase transfer catalyzed synthesis of bis-quinolines: antileishmanial activity in experimental visceral leishmaniasis and in vitro antibacterial evaluation” (Eur J Med Chem, 2009)
